Measurements taken from PMC6824728 (International journal of pharmaceutics, 2019).

Columns and labels:
M-Wnt cells = experiment: In vitro cytotoxicity, MTT assay; assay type: cell-based, murine; conditions: 24 h of incubation
How it was run: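 M-Wnt cells were grown in RPMI 1640 plus 1% Glutamax and seeded at 1,000 cells/well. After overnight attachment at 37°C, 5% CO2, they were treated for 24 h with graded concentrations of free compound (DMSO stock diluted in medium) or SLN formulation (dispersed in medium). Drug-free SLN, DMSO and medium controls were included. Survival was read by MTT.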

B16-F10 cells = experiment: In vitro cytotoxicity, MTT assay; assay type: cell-based, murine; conditions: 48 h of incubation
How it was run: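 B16-F10 cells were grown in DMEM and seeded at 4,000 cells/well. After overnight attachment at 37°C, 5% CO2, they were exposed for 48 h to graded concentrations of free compound (DMSO stock diluted in medium) or SLN formulation (dispersed in medium). Drug-free SLNs, DMSO and medium served as controls. Survival was read by MTT.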

B16-F10 tumor = experiment: Antitumor activity in mice with pre-established B16-F10 tumors; assay type: in vivo; conditions: B16-F10 s.c. tumors, i.v. 50 mg/kg DHA-dFdC on days 7, 10, 13, 16
B16-F10 tumors = experiment: Histology; assay type: in vivo, C57BL/6 mice; conditions: tumors collected day 17; i.v. 50 mg/kg DHA-dFdC x 4
How it was run: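 Female C57BL/6 mice (18–20 g, 6–8 weeks) received 5 × 10^5 B16-F10 cells s.c. in the right flank on day 0. They were randomized on day 7 and dosed i.v. every 3 days ×4 at 50 mg/kg. Free compound was given in Tween 80/ethanol/5% mannitol vehicle; SLNs were dispersed in 5% mannitol. Tumors were harvested day 17, formalin-fixed, embedded and H&E stained.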

[1] = ref Naguib et al., 2016; cited from earlier work
[2] = Tween 80-ethanol-water solution, room temperature; ref Naguib et al., 2016; cited from earlier work
[3] = 20°C; ref Kim and Hsieh, 2001; Wu and Hopkins, 1999; cited from earlier work

Row | Molecule | IC50 (M-Wnt cells) | IC50 (B16-F10 cells) | Tumor growth delay (B16-F10 tumor) | Tumor histology (H&E) (B16-F10 tumors) | Intrinsic solubility in water [1] | Half-life of DHA-dFdC in solution [2] | Critical micelle concentration [3]
1 | CC/C=C\C/C=C\C/C=C\C/C=C\C/C=C\C/C=C\CCC(=O)Nc1ccn([C@@H]2O[C@H](CO)[C@@H](O)C2(F)F)c(=O)n1 [DHA-dFdC, 4-(N)-docosahexaenoyl 2′, 2′-difluorodeoxycytidine] | 2150 nM | 1810 nM | 4 days | vascular collapse and necrotic areas | ~ 25 μg/mL | ~ 14 h | –
2 | Tween 20 | – | – | – | – | – | – | ~ 1 % (w/v)
